Experimental data collected from several papers.
Protocols differ between the studies behind these lines.
Observed: cell growth or viability

| SMILES | cell line | assay | setting | IC50 |
| --- | --- | --- | --- | --- |
| Cc1ccc2nc(-c3ccc([N+](=O)[O-])cc3)[nH]c2c1 | MDA-MB-231 | MTT | 48 h | 17.6 µM |
| O=C(Nc1ccc2[nH]nc(-c3ccncc3)c2c1)[C@@H]1CCN(CC(=O)N2CCN(c3ccc(-c4ncccn4)cc3)CC2)C1 | A-375 | resazurin | 96 h | 0.037 µM |
| Nc1nc(Nc2ccc3c(c2)CC[C@@H](N2CCCC2)CC3)nn1-c1cc2c(nn1)-c1ccccc1CCC2 | CMK | trypan blue | 72 h | 2.24 µM |
| O=[N+]([O-])c1ccc(-c2nc3ccccc3n2Cc2ccccc2)cc1 | MDA-MB-231 | MTT |  | 8.32 µM |
| Oc1c(I)cc(Cl)c2cccnc12 | BEL-7404 | MTT | 48 h | 65.1 µM |
| COC(=O)/C=C/C=C/c1ccc2c(c1)OCO2 | MRC5 | SRB |  | 250 µM |
| COc1ccc(-c2cc(=O)c3c(OC)cc(C)c(-c4c(C)cc(OC)c5c(=O)cc(-c6ccc(OC)cc6)oc45)c3o2)cc1 | HS27 | MTT | 24 h | > 200 µM |
| COC(=O)CN=c1scc(-c2ccccc2)n1-c1ccc(Cl)cc1 | Panc 04.03 | MTT | 72 h | 52.1 µM |
| COc1cc(C)c(-c2c(C)cc(OC)c3c(=O)cc(-c4ccc(N(C)C)cc4)oc23)c2oc(-c3ccc(N(C)C)cc3)cc(=O)c12 | HS27 | MTT |  | 180 µM |
| COc1ccc([C@H]2OC[C@H](Cc3ccc(C(C)(C)C)cc3)[C@@H]2CO)cc1OC | rat VSMC | resazurin | 48 h | 5 µM |
| COc1cccc2c1C(=O)c1c(O)c3c(c(O)c1C2=O)C[C@@](O)(C(=O)CO)C[C@@H]3O[C@H]1C[C@H](N)[C@H](O)[C@H](C)O1 | LLC-PK11 | neutral red | 48 h | < 0.55 µg/mL |
| CC(=O)O[C@H]1C(=O)[C@@]2(C)[C@H]([C@H](OC(=O)c3ccccc3)[C@]3(O)C[C@H](OC(=O)[C@H](O)[C@@H](NC(=O)c4ccccc4)c4ccccc4)C(C)=C1C3(C)C)[C@]1(OC(C)=O)CO[C@@H]1C[C@@H]2O | MDA-MB-231 | MTT |  | 1.38 µM |
| C/C=C(/C)C(=O)OC[C@H]1[C@@H](Cc2ccc(C(F)(F)F)cc2)CO[C@@H]1c1ccc(OC)c(OC)c1 | rat VSMC | resazurin | 48 h | 20.1 µM |
| Cc1ccc2c(Br)cc(Br)c(O)c2n1 | BEL-7404 | MTT | 48 h | > 150 µM |
| COc1cc(C)cc2oc(-c3cccc(Br)c3)cc(=O)c12 | HS27 | MTT | 24 h | 104 µM |
| CCOc1cc(-c2nc3ccc(C)cc3[nH]2)ccc1O | MDA-MB-231 | MTT | 48 h | > 100 µM |
| COC(=O)CN=c1scc(-c2ccccc2)n1-c1ccc(OC)cc1 | Panc 04.03 | MTT | 72 h | 75.2 µM |
| COc1ccc(-c2cc(=O)c3c(OC)cc(C)cc3o2)cc1 | HS27 | MTT | 24 h | > 200 µM |
| C/C=C(/C)C(=O)OC[C@H]1[C@@H](Cc2ccc(C(F)(F)F)cc2)CO[C@@H]1c1ccccc1 | rat VSMC | resazurin | 48 h | 4.2 µM |
| Cc1ccc2nc(-c3ccncc3)[nH]c2c1 | MDA-MB-231 | MTT | 48 h | 74.6 µM |

| SMILES | cell line | assay | setting | IC50 |
| --- | --- | --- | --- | --- |
| COc1cc2nccc(Oc3ccc(NC(=O)C4(C(=O)Nc5ccc(F)cc5)CC4)cc3)c2cc1OC | CMK | trypan blue | 72 h | > 5.91 µM |
| COc1ccc(C(=O)O[C@@H]2CN3Cc4c(cc5c(c4OC)OCO5)[C@@]24C=C[C@H](OC)C[C@@H]34)cc1OC | MRC5 | WST-1 |  | 6.1 µM |
| COc1cc(OC)c2c(=O)cc(-c3cccc(Br)c3)oc2c1 | HS27 | MTT | 24 h | 128 µM |
| COC(=O)CN=c1scc(-c2ccccc2)n1-c1ccccc1OC | SiHa | MTT | 72 h | 4.2 µM |
| Cc1ccc2c(Cl)cc(Cl)c(O)c2n1 | BEL-7404 | MTT | 48 h | > 100 µM |
| Cc1ccc2nc(-c3c4ccccc4cc4ccccc34)[nH]c2c1 | MDA-MB-231 | MTT | 48 h | 36.8 µM |
| COc1ccnc(-c2cc(OC)ccn2)c1 | BEL-7404 | MTT | 48 h | > 50 µM |
| COC(=O)CN=c1scc(-c2ccccc2)n1-c1ccccc1[N+](=O)[O-] | SiHa | MTT | 72 h | 6.78 µM |
| COc1cc(C)cc2oc(-c3ccccc3)cc(=O)c12 | HS27 | MTT | 24 h | > 200 µM |
| Nc1ccn([C@@H]2O[C@H](CO)[C@@H](O)C2(F)F)c(=O)n1 | Panc 04.03 | MTT | 72 h | 0.19 µM |
| CCOc1cc(-c2nc3ccccc3[nH]2)ccc1O | MDA-MB-231 | MTT | 48 h | 48.3 µM |
| Oc1c(Br)cc(Br)c2cccnc12 | BEL-7404 | MTT | 48 h | 68.1 µM |
| Clc1ccc(-c2nc3ccccc3n2Cc2ccccc2)cc1Cl | MDA-MB-231 | MTT |  | 52.5 µM |
| COC(=O)CN=c1scc(-c2ccccc2)n1-c1ccccc1 | Panc 04.03 | MTT | 72 h | > 100 µM |
| COc1cc(C)cc2oc(-c3ccccc3Br)cc(=O)c12 | HS27 | MTT |  | 130 µM |
| Oc1ccc(Nc2nc(-c3ccc(Cl)cc3)cs2)cc1 | FF2441 | MTS | 24 h | > 100 µM |
| O=C(O)/C=C/c1ccc(O)cc1 | A-375 | MTT |  | > 50 µM |
| COC(=O)CN=c1scc(-c2ccccc2)n1-c1ccc(C)cc1 | SiHa | MTT | 72 h | 6.17 µM |
| COc1cc(OC)c2c(=O)cc(-c3ccccc3Br)oc2c1 | HS27 | MTT | 24 h | > 200 µM |
| CC(=O)c1ccc(/N=N/c2cc(/C=C/C(=O)O)ccc2O)cc1 | A-375 | MTT |  | > 50 µM |
